# Experimental data: ChEMBL document CHEMBL1133176, “3-Aryl-[1,2,4]triazino[4,3-a]benzimidazol-4(10H)-ones: tricyclic heteroaromatic derivatives as a new class of benzodiazepine receptor ligands” (J Med Chem, 2000)
# Active and inactive are the calls of the source. The rule behind the calls is not given here.
# Assays:
# [1] = target: T1, GABA-A receptor; anion channel (Bos taurus) (UniProt P10063+P08220+P20237+P08219+P10064+P22300); assay: Relative binding to GABA-A receptor in the presence and absence of GABA (GABA shift), Ki(-GABA)/Ki(+GABA); type: protein-complex assay
# Outline: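 Bovine brain membranes, frozen-thawed and washed in 50 mM Tris-citrate pH 7.4, used for displacement of radiolabeled antagonist [3H]Ro 15-1788. Ki reported as mean ± SEM of three determinations. GABA ratio taken as Ki without GABA divided by Ki with GABA.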
# Mus musculus [2] = assay: Antagonism of Diazepam (2.5 mg/kg, ip) anticonvulsant effect in mice treated with PTZ (80 mg/kg, sc), No effect to 250 mg/kg dose; type: functional, organism-based; set-up: dose 250 mg/kg
# Outline: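 Mice received diazepam 2.5 mg/kg ip plus convulsant PTZ 80 mg/kg sc. The dose of test compound that antagonizes the anticonvulsant effect of diazepam was determined, with a highest dose of 250 mg/kg. Values are means of at least three determinations.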
# Mus musculus [3] = assay: Dose required to antagonise the convulsant action of PTZ (80 mg/kg, sc) in 50% mice; No effect at a highest dose of 250 mg/kg; type: functional, organism-based; set-up: dose 250 mg/kg
# [4] = target: T1, GABA-A receptor; anion channel (Bos taurus); assay: Inhibition of […] [3H]- Ro.15-1788 binding to benzodiazepine receptors in bovine brain membrane.; type: cell membranes
# [5] = target: T1, GABA-A receptor; anion channel (Bos taurus); assay: (§1) Inhibition of [35S]-TBPS binding to GABA-A central Benzodiazepine Receptor of bovine cerebral cortex membranes; type: tissue-based; set-up: concentration or dose not given beside the values; conditions: concentration not given here
# Outline: (§2)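 [35S]TBPS binding run in the presence of GABA with compounds at 0.5 μM, on bovine brain membranes washed in Tris-citrate pH 7.4. […] Mean ± SE of three separate experiments.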
# [6] = target: GABA-A receptor; anion channel; assay: Displacement of [3H]- Ro.15-1788 from GABA-A central Benzodiazepine receptor (BzR) of Bovine cerebral cortex membrane; type: tissue-based, Bos taurus
# Mus musculus [7] = assay: Proconvulsant action measured as the dose required to induce convulsions in 50% of mice that had been previously given a subconvulsant dose of PTZ (40 mg/kg, sc); No effect at a hieghst dose of 250 mg/kg; type: functional, organism-based; set-up: dose 250 mg/kg
# Outline: (§3)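 Mice pretreated with a subconvulsant PTZ dose of 40 mg/kg sc. The dose inducing convulsions in 50% of animals was determined, with compounds tested up to 250 mg/kg. Values are means of at least three determinations, with ≤20% variation between experiments.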
# Mus musculus [8] = assay: Antagonism of Diazepam (2.5 mg/kg, ip) anticonvulsant effect in mice treated with PTZ (80 mg/kg, sc); type: functional
# Outline: (§4)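 Mice; anticonvulsant value is the dose protecting 50% of animals from convulsions caused by PTZ 80 mg/kg sc; diazepam antagonism measured as dose reversing the anticonvulsant effect of diazepam 2.5 mg/kg ip in mice given PTZ 80 mg/kg sc. Top test dose 250 mg/kg; means of at least three determinations (≤20% between-experiment difference).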
# Mus musculus [9] = assay: Proconvulsant action measured as the dose required to induce convulsions in 50% of mice that had been previously given a subconvulsant dose of PTZ (40 mg/kg, sc); type: functional
# Outline: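 Proconvulsant test in mice pretreated with subconvulsant PTZ 40 mg/kg sc; value is the dose inducing convulsions in 50% of animals. Highest test dose 250 mg/kg; means of at least three determinations, ≤20% difference between experiments.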
# Mus musculus [10] = assay: Dose required to antagonise the convulsant action of PTZ (80 mg/kg, sc) in 50% mice; No effect at a highest dose of 30 mg/kg; type: functional, organism-based; set-up: dose 30 mg/kg
# Mus musculus [11] = assay: Dose required by the compound in vivo to antagonise the convulsant action of PTZ (80 mg/kg, sc) in 50 % mice; type: functional; outline: as §4
# Mus musculus [12] = assay: Proconvulsant action measured as the dose required to induce convulsions in 50% of mice that had been previously given a subconvulsant dose of PTZ (40 mg/kg, sc); No effect at a highest dose of 250 mg/kg; type: functional, organism-based; set-up: dose 250 mg/kg; outline: as §3
# [13] = target: T1, GABA-A receptor; anion channel (Bos taurus); assay: as §1; type: tissue-based; conditions: concentration not given here; outline: as §2
# Mus musculus [14] = assay: Dose required to antagonise the convulsant action of PTZ (80 mg/kg, sc) in 50% mice; No effect at a highest dose of 100 mg/kg; type: functional, organism-based; set-up: dose 100 mg/kg
# Mus musculus [15] = assay: Proconvulsant action measured as the dose required to induce convulsions in 50% of mice that had been previously given a subconvulsant dose of PTZ (40 mg/kg, sc); No effect at a highest dose of 100 mg/kg; type: functional, organism-based; set-up: dose 100 mg/kg
SMILES,GABA ratio [1],inhibition [4] [%],inhibition [5] [%],Ki [6] [nM],further results
COc1ccc(-c2nnc3nc4ccccc4n3c2O)cc1,1.25,89,5,44,NE (Mus musculus [2]): inactive; NE (Mus musculus [3]): inactive; NE (Mus musculus [7]): inactive
Oc1c(-c2ccsc2)nnc2nc3ccccc3n12,1.2,85,–,107,–
Cn1c2ccccc2n2c(=O)c(-c3cccs3)nnc12,–,63,–,–,–
COC(=O)c1cc2c(cn1)[nH]c1ccccc12 [BETA-CCM],–,–,–,–,Diazepam antagonism (Mus musculus [8]): 0.02; Proconvulsant action (Mus musculus [9]): 19.4; NE (Mus musculus [10]): inactive
Cc1ccc(-c2nnc3nc4ccccc4n3c2O)s1,0.96,83,–,115,–
Cn1c2ccccc2n2c(=O)c(-c3ccccc3)nnc12,1.7,92,66,860,NE (Mus musculus [2]): inactive; ED50 (Mus musculus [11]): 60 mg/kg; NE (Mus musculus [12]): inactive
Oc1c(-c2cccs2)nnc2nc3ccccc3n12,0.97,99,–,13,inhibition [13]: 28%; NE (Mus musculus [2]): inactive; NE (Mus musculus [3]): inactive; NE (Mus musculus [12]): inactive
Oc1c(-c2ccc(Cl)cc2)nnc2nc3ccccc3n12,–,34,–,–,–
Cc1ccc(-c2nnc3nc4ccccc4n3c2O)cc1,–,56,–,–,–
Oc1ccc(-c2nnc3nc4ccccc4n3c2O)cc1O,1.2,99,–,170,–
Oc1c(-c2ccco2)nnc2nc3ccccc3n12,0.98,93,25,56,–
Oc1cnnc2nc3ccccc3n12,–,11,–,–,–
COc1ccc(-c2nnc3n(C)c4ccccc4n3c2=O)cc1,–,53,–,–,–
Cn1c2ccccc2n2c(=O)c(-c3ccco3)nnc12,–,68,–,–,–
Oc1ccc(-c2nnc3nc4ccccc4n3c2O)cc1,0.87,99,15,74,–
CN1C(=O)CN=C(c2ccccc2)c2cc(Cl)ccc21 [DIAZEPAM],–,–,–,–,ED50 (Mus musculus [11]): 0.4 mg/kg
Cn1c2ccccc2n2c(=O)c(-c3ccc(Cl)cc3)nnc12,–,30,–,–,–
Oc1c(-c2ccccc2)nnc2nc3ccccc3n12,1.2,97,35,53,NE (Mus musculus [2]): inactive; NE (Mus musculus [3]): inactive; NE (Mus musculus [12]): inactive
Cc1nnc2nc3ccccc3n2c1O,–,26,–,–,–
O=C1CN=C(c2ccccc2Cl)c2cc([N+](=O)[O-])ccc2N1,–,–,100,–,–
CCOC(=O)c1ncn2c1CN(C)C(=O)c1cc(F)ccc1-2 [FLUMAZENIL],0.9,–,15,0.09,Diazepam antagonism (Mus musculus [8]): 0.3; NE (Mus musculus [14]): inactive; NE (Mus musculus [15]): inactive
COc1ccc(-c2nnc3nc4ccccc4n3c2O)cc1OC,–,17,–,–,–
